In ChEMBL document CHEMBL1124368 (J Med Chem, 1989):

Tests used:
Mus musculus [1] = experiment: Tumor volume in 24 days after tumor implantation at a dose of 6.25 mg/kg/day; format: functional
In short: (§1)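 10⁶ M5076 reticulum cell sarcoma cells were injected im into the left leg of female BDF₁ mice, five per group, on day 0. Compound in 10–20% DMSO/arachis oil was dosed ip daily on days 1–17. Tumor volumes (mm³) were recorded on days 12, 16, 20 and 24 after implantation, with NM marking a tumor that could not be measured.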

Mus musculus [2] = experiment: Mean of weight gain from day 0 to day 24 at a dose of 6.25 mg/kg/day; format: functional; set-up: unit not given here
In short: (§2)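 M5076 reticulum cell sarcoma: 10⁶ cells implanted im into the left leg of female BDF₁ mice (groups of five) on day 0. Drug in 10–20% DMSO in arachis oil was given ip daily on days 1–17. Weight change is the mean weight gain from day 0 to day 24.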

Mus musculus [3] = experiment: Tumor volume in 20 days after tumor implantation at a dose of 6.25 mg/kg/day of compound; format: functional; in short: as §1
Mus musculus [4] = experiment: Mean of weight gain from day 0 to day 24 at a dose of 12.5 mg/kg/day of compound; format: functional; set-up: unit not given here; in short: as §2
Mus musculus [5] = experiment: Tumor volume in 12 days after tumor implantation at a dose of 3.125 mg/kg/day of compound; format: functional; in short: as §1
Mus musculus [6] = experiment: Tumor volume in 16 days after tumor implantation at a dose of 6.25 mg/kg/day of compound; format: functional; in short: as §1
Mus musculus [7] = experiment: Tumor volume in 20 days after tumor implantation at a dose of 12.5 mg/kg/day of compound; format: functional; in short: as §1
Mus musculus [8] = experiment: Tumor volume in 12 days after tumor implantation at a dose of 12.5 mg/kg/day of compound; format: functional; in short: as §1
Mus musculus [9] = experiment: Tumor volume in 24 days after tumor implantation at a dose of 25 mg/kg/day of compound; format: functional; in short: as §1
Mus musculus [10] = experiment: Tumor volume in 16 days after tumor implantation at a dose of 12.5 mg/kg/day of compound; format: functional; in short: as §1
Mus musculus [11] = experiment: Ratio of tumor volume of test(T) animals compared to control(C) animals x 100 T/C(%)] at a dose of 3.125 mg/kg/day; format: functional
In short: (§3)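 M5076 reticulum cell sarcoma: 10⁶ cells implanted im into the left leg of female BDF₁ mice (groups of five) on day 0. Treatment was ip, daily on days 1–17, in 10–20% DMSO in arachis oil. T/C% is treated tumor volume over control tumor volume × 100.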

Mus musculus [12] = experiment: Tumor volume in 20 days after tumor implantation at a dose of 3.125 mg/kg/day; format: functional; in short: as §1
Mus musculus [13] = experiment: Ratio of tumor volume of test(T) animals compared to control(C) animals x 100 T/C(%)] at a dose of 25 mg/kg/day; format: functional; in short: as §3
Mus musculus [14] = experiment: Mean of weight gain from day 0 to day 24 in the mice at a dose of 50 mg/kg/day of compound; format: functional; in short: as §2
Mus musculus [15] = experiment: Tumor volume in 24 days after tumor implantation at a dose of 12.5 mg/kg/day; format: functional; in short: as §1
Mus musculus [16] = experiment: Ratio of tumor volume of test (T) animals compared to control (C) animals x 100 T/C(%)] at a dose of 50 mg/kg/day of compound; format: functional; in short: as §3
Mus musculus [17] = experiment: Tumor volume in 24 days after tumor implantation at a dose of 3.125 mg/kg/day; format: functional; in short: as §1
Mus musculus [18] = experiment: Tumor volume in 12 days after tumor implantation at a dose of 6.25 mg/kg/day of compound; format: functional; in short: as §1
Mus musculus [19] = experiment: Ratio of tumor volume of test(T) animals compared to control(C) animals x 100 T/C(%)] at a dose of 12.50 mg/kg/day; format: functional; in short: as §3
Mus musculus [20] = experiment: Tumor volume in 24 days after tumor implantation at a dose of 50 mg/kg/day of compound; format: functional; in short: as §1
Mus musculus [21] = experiment: Ratio of tumor volume of test(T) animals compared to control(C) animals x 100 T/C(%)] at a dose of 6.25 mg/kg/day; format: functional; in short: as §3
Mus musculus [22] = experiment: Tumor volume in 16 days after tumor implantation at a dose of 3.125 mg/kg/day of compound; format: functional; in short: as §1
Mus musculus [23] = experiment: Mean of weight gain from day 0 to day 24 at a dose of 25 mg/kg/day of compound; format: functional; set-up: unit not given here; in short: as §2
Mus musculus [24] = experiment: (§4) Mean of weight gain from day 0 to day 24 at a dose of 3.125 mg/kg/day of compound; format: functional; set-up: unit not given here; in short: as §2
Mus musculus [25] = experiment: Mean of weight gain from day 0 to day 24 at a dose of 50 mg/kg/day of compound; format: functional; in short: as §2
Mus musculus [26] = experiment: Tumor volume in 16 days after tumor implantation at a dose of 25 mg/kg/day of compound; format: functional; in short: as §1
Mus musculus [27] = experiment: Tumor volume in 20 days after tumor implantation at a dose of 25 mg/kg/day of compound; format: functional; in short: as §1
Mus musculus [28] = experiment: Tumor volume in 24 days after tumor implantation at a dose of 3.125 mg/kg/day of compound; format: functional; in short: as §1
Mus musculus [29] = experiment: as §4; format: functional; in short: as §2
Mus musculus [30] = experiment: Tumor volume in 20 days after tumor implantation at a dose of 3.125 mg/kg/day of compound; format: functional; in short: as §1
Mus musculus [31] = experiment: Ratio of tumor volume of test(T) animals compared to control(C) animals x 100T/C(%)] at a dose of 3.125 mg/kg/day of compound; format: organism-based; conditions: in vivo; in short: as §3

Structure (SMILES)	Tumor volume (Mus musculus [1])	Weight change (Mus musculus [2])	Tumor volume (Mus musculus [3])	Weight change (Mus musculus [4])	Tumor volume (Mus musculus [5])	Tumor volume (Mus musculus [6])	Tumor volume (Mus musculus [7])	Tumor volume (Mus musculus [9])	Tumor volume (Mus musculus [10])	Antitumor activity (Mus musculus [11])	Tumor volume (Mus musculus [12])	Antitumor activity (Mus musculus [13])	Tumor volume (Mus musculus [15])	Antitumor activity (Mus musculus [16])	Tumor volume (Mus musculus [17])	Antitumor activity (Mus musculus [19])	Antitumor activity (Mus musculus [21])	Tumor volume (Mus musculus [22])	Weight change (Mus musculus [23])	Weight change (Mus musculus [24])	further results
CCCCNc1ccc(-c2c(N)nc(N)nc2CC)cc1[N+](=O)[O-]	1920 mm**3	5.4	913 mm**3	3.6	271 mm**3	438 mm**3	496 mm**3	638 mm**3	283 mm**3	78%	1176 mm**3	22%	1061 mm**3	15%	2143 mm**3	41%	70%	622 mm**3	3.7	8.2	Tumor volume (Mus musculus [8]): 180 mm**3; Weight change (Mus musculus [14]): 2.7; Tumor volume (Mus musculus [18]): 212 mm**3; Tumor volume (Mus musculus [20]): 368 mm**3
CCc1nc(N)nc(N)c1-c1ccc(NCc2ccc(Cl)c(Cl)c2)c([N+](=O)[O-])c1	851 mm**3	3.5	385 mm**3	3	216 mm**3	256 mm**3	216 mm**3	–	–	48%	858 mm**3	<8%	395 mm**3	<8%	1173 mm**3	16%	36%	498 mm**3	2.7	3.6	Weight change (Mus musculus [25]): 2.9
CCc1nc(N)nc(N)c1-c1ccc(NCc2ccc(C)cc2)c([N+](=O)[O-])c1	1099 mm**3	2.1	704 mm**3	2.4	–	270 mm**3	385 mm**3	514 mm**3	198 mm**3	76%	1581 mm**3	20%	641 mm**3	–	1881 mm**3	24%	44%	596 mm**3	2.4	3	Tumor volume (Mus musculus [26]): 180 mm**3; Tumor volume (Mus musculus [27]): 426 mm**3
CN(Cc1cnc2nc(N)nc(N)c2n1)c1ccc(C(=O)N[C@@H](CCC(=O)O)C(=O)O)cc1 [METHOTREXATE]	–	–	–	–	411 mm**3	389 mm**3	–	–	–	–	–	–	–	–	–	–	–	987 mm**3	–	–	Tumor volume (Mus musculus [28]): 2270 mm**3; Weight change (Mus musculus [29]): 3.9; Tumor volume (Mus musculus [30]): 1914 mm**3; Tumor volume (Mus musculus [18]): 347 mm**3; T/C (Mus musculus [31]): 92%
